The record followed here is the RNAGym collection of RNA variant scans (doi:10.1126/science.aae0568).

B1: tRNA (parent)
chain: GUUCCGUUGGCGUAAUGGUAACGCGUCUCCCUCCUAAGGAGAAGACUGCGGGUUCGAGUCCCGUACGGAACG

This sample holds only a part of the variants without activity.

In this series the parent is B1. Put plainly: yeast fitness relative to wild type (ratio to wild type); higher = fitter; tRNA-Arg(CCU), competitive growth, 37 C, YPD. The method, boiled down: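 For this measurement, the tRNA-Arg(CCU) gene was varied by chemical synthesis at a 3% per-site mutation rate across 69 sites, and each variant was placed at the native genomic locus in Saccharomyces cerevisiae. The pooled strains went through a 24-hour competition in YPD at 37°C in six parallel replicates, with amplicons from start and end populations read by 100-nucleotide paired-end sequencing. Darwinian fitness relative to wild type followed from the change in each genotype's frequency. Genotypes needed ≥ 100 starting reads, and estimates < 0.5 were set to 0.5.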
Regarding GUUCCGUUGGCGUAAUGGUAACGCGUCUCACUCCUAAGGAGAAGACUGCGGGAUCGAGUCCCGUACGGAACG, the yeast fitness was 0.618.
The figure for GUUCCGUUGGCGUAAUGGUAACGCGUCUCCCUCAUAAGGAGAAGACCGCGAGUUCGAGUCCCGUACGGUACG is at most 0.5.
The figure for GUUGCGUUGGCGUAAUGGUAACGCAUCUCCCUCCUAAGGAGAAGACUGCGGGUUCGAGUCCCGUACGGAACG is 0.894; for GUUCCGUUGGCGUAAUGGUAGCGCGUUUCCCUCCUAUGGAGAAGUCUGCGGGUUCGAGUCCGGUACGGAACG it is at most 0.5; for GUUCCGUUGGCGUAAUGGUAACGCGUCUCCCUCCUAAGGAGAAGCCUGCGGGUUUGAGUCCCGUACCGAACG it is at most 0.5.
For GUUCUGUUGGCGUAAUAGUAACGCGUCUUCCUCCUAAGGAGAAGACUGCGGCUUGGAGUCCCGUACGGUACG, the yeast fitness is at most 0.5.
To GUUCCGUUGGCGUAAUGGUAACGCGUCUCCCUCCUAAGGAGAAGACUGUGGGCUCGAGUCCCGUACGGAACG belongs 0.691; to GUUCCAUCGGCGUAAUGGAAACGCGUCUCACUCCUAAGGAGAAGUCUGCGGGUUCGACUCCCGUACGGUACG, at most 0.5; to GUUCCGUUGGCGUAAUGGUAACGCGUUUCCCUCCUAAGGAGAAGACUGCGGGUUCGAGCCCCGUACGGUACG, 0.795.
The figure for GUUCCGUUGGCGUAAUGGUAACGCGACUCCCUCCUAACGAGAAGUCUGCGGGUUUGAGUCCCGUACGGAACG is at most 0.5; for GUUCCGUUGGCGUAAUGGUAACGCGUCUCCCCCCUAAGGAGAAGACUGCGGGUUCGAGUCCCGUAUGGAACG it is 0.966; for GUUCCGUUGGCGUAAUGGUAACCCGUCUCCGUACUAAGGAGAAGACUGCGGGUUCGUGACCCAUACGGAACG it is at most 0.5.
To GUUCCGUUGGCGUAUUGGUAAGGCGUCUCCUUCCUAAGGAGAAGACUGCGGGUUCGCGUCCCGUACGGAACG belongs at most 0.5; to GUUCCGUUGGCGUGAUGGUAACGCGUCCCCCUCCUAAGGAGAAGACUGCGGGUUCGAGUCCCGUACGGAACG, 0.692; to GUUCCGUUGGAGUAAUGGUAACGCGUCUCCCUCCUAAGAAGAAGACUGCGGGUUCGAGUCCCGUACGGAACG, 0.63.
For the variant GUUCCGUUGGCGUAAUGGUCGCGCGUCUCCCUCCUAAGGAGAAGUCUGCGGGUUCGAGUCCCGUACGGAACG, the yeast fitness came to 0.91.
As to GUACCGAUGGCGUAAUGGUAAUGCGUCUCCCUCCUAAGGAGAAGACUGAGGGUUCGAGUCCCGUACGGAACG, the yeast fitness is at most 0.5.
To GUUCCGUUGGCGUAAUGGUCACGCAUCUCCCUCCUAAGGAGAAGACUGCGGGUUCGGGUCCCGUACGGAACG belongs 0.694; to GUUCCGUUGGCCUAAUGGUAACGCGUCUCCCUCCUAAGGGGAAGACUGCCGGUUCGAGUCCUGUACGGAACG, 0.756.
To GUUCCGUUGGCGUACUGGUAAGGCGUCUCCCUCCUAAGGAGAAGACUGCGGGUUCGACUCCUGUACGGAACG belongs at most 0.5; to GUUCCGGUGGCGUAAUGGUAACGCGACUCCCUCCUAAGGAGAAGACUGCGGGUUCGAGUCCCAUACGGAACG, at most 0.5; to GUUCCGUUCGGGUAAUGGUAACGCGUCUCCCUCCUAAGGAGAAGACUGCGGGUUCAAGUCCCGUACGGAACG, at most 0.5.
With GUUCCGUUGGCGUAAUGGUAACGCGUCUCCCGCCGCAGGAGAAGACUGCGGGUCCGAGUCCCGUACGGAACG, the yeast fitness was at most 0.5.
To GUUCCGUUGGCGUAAUGGUAACGAGUCUCCCUCCUAAGGAGAUGACUGCGGAUUCGAGUCCCGUACGGAACG belongs at most 0.5; to GUUCCGUCGGCGAAAUGGUAACGUGUCUGCCUACUAAGGAGAAGACAGCGGGUUUGAGUCCCGUCCGGAACG, 0.787.
To GUUCCGUUGGCGUAAUGGUAACGCGUCUCCCUCCUAAGGAGAAGAUUGCGGAUUCGAGUCCCGUACGGAACG belongs 0.729; to GUUCCAUUGGCGUAAUGGUAACGCCUCUCCCUCCUAAGGAGAAGACUGCGGGUUCGAGUCCCGUUCGGAACG, 0.663.
Consider GUUCCGUUGGCGUAAUGGUAACGCGUCUCCCUCCUAAGGCGAAGACUGUGGGUUCGAGUCCCGUACGGAACG, for which the yeast fitness was 0.892.
As for GUUCCGUUGGCGUAAUGGUAACCCGUCUCCCUCCUAAGGAGAAGACUGCGGGUUCGAGUCCCGUGCGGUACG, the yeast fitness amounted to 0.524.
GUUCCGUUGGGGUAAUGGUAACGCGUCUUCCUCCUAAGGAGAAGACUGCGGGUUCGAGUCCCGUACGGAACG: the yeast fitness was found to be 0.557.
To GUUCCGUUGGCGUAAUGGUAACGCGUCUCCCUCCUAAGGAGGUCACUGCGGGUUCGAGUCCCGUCCGGAACG belongs at most 0.5; to GAUCCGUUGGCGUAAUGGUAGCGCGUCUCCCUCCUAAGGAGAACACUGCGGGUUCGAGGCUCGUACGGAACG, at most 0.5; to GUUCCGUUGGCGUAAUGGUAACGCCUCUUCCUACUAAGGAGAAGACUGGGGGUUCGAGUCCCGUACGGAACG, 0.714.
To GGUCAGUUGGCGUAAUGGUAACGCGUCUCCCUCCUAAGGAGAAGACUGCGGGUUGGAGUCCCGUACGGAACG belongs 0.561.
The figure for GUUCCGUUGGCGUAAUGGUAACGCGCCUCCUUCCUAAGGAGAAGACUGUGGGUUCGAGUCCCGUAGGGAACG is at most 0.5; for GUUCCGUUGGCGUAAUGGUAACGGGUCUCCCUCCUAAGGAGACGACUGCGGGUUCGUGUCCCGUACGGAACG it is at most 0.5.
Turning to GUUCCGCUGGCGUAAUGGUAACGCGUCUCCCUCCUAAGGAGAAGACUGCGGGAUCGAGUCCCGUACGGAACG, the yeast fitness is 0.655.
